Results filed as inconclusive are left out. The source made the active and inactive calls.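 How the source made its calls, unless noted: active means viability increase at or above a cutoff of the median across tested compounds plus 3 SD (cut at about 8.5% in these data, passing the limit was not always enough); inconclusive means some gains above the cutoff, reason not given; inactive means the rest.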
Columns and labels:
[1] = S. cerevisiae growth inhibition in permissive medium (OD615), pilot counter-assay for S. cerevisiae lifespan shortening project, permissive growth control (AID 705;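 active means growth inhibition above 25% in both replicates, a cutoff set 3 SD above the mean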); conditions: OD615, 24 h, at 10 µM, active compounds read high
Procedure, shortened: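 Timing: 24 h exposure, 30 °C / Material: Saccharomyces cerevisiae strain carrying genetically modified DeaD replicative-lifespan system / Signal: OD at 615 nm / Compound: 10 µM single dose, 0.25% DMSO / Medium: SC raffinose/galactose permissive medium / Evaluation: reduction in yeast growth (OD615)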

[2] = S. cerevisiae growth inhibition in restrictive medium, OD615, pilot screen, restrictive growth control, yeast lifespan reduction project (AID 706;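 active means growth inhibition above a set limit, 3 SD over mean compound inhibition, in both replicates, cut at about 43% in these data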;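 further: modified DeaD lifespan yeast strain shifted to restrictive glucose medium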); conditions: OD615, 48 h, at 10 µM, active compounds read high
Procedure, shortened: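 System: Engineered S. cerevisiae DeaD strain | Detection: OD615 | Buffer or medium: CSMM-D glucose medium | Doses: 10 µM compound, 0.25% DMSO | Timing: 4 h pre-growth plus 48 h compound exposure, 30 °C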

[3] = doxorubicin toxicity protection in MRP-1 cells – H69AR cells, CellTiter-Glo, duplicate, MRP-1 activator project, pilot screen (AID 807); conditions: H69AR viability with doxorubicin, CellTiter-Glo luminescence; at 10 µM; active compounds read high;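 further: compound pretreatment 18-22 h then 72 h combined with doxorubicin; 0% = doxorubicin alone and 100% = vehicle without doxorubicin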
[4] = viability of HCT116 without oncogenic beta-catenin – human colon tumor cells, pilot screen (AID 823;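 active means cell viability at or below a set limit in both duplicate runs, the limit being the all-compound median minus 4 SD, cut at about 23% in these data, passing the limit was not always enough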;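 further: 0% = wells killed by 20 µM Hyamine and 100% = untreated DMSO cell wells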); conditions: HCT116 beta-catenin knockout viability, CellTiter-Glo, 60 h; at 10 µM; active compounds read low
[5] = viability of PTEN-null HCT116 cells – cell-based, HCT116 clonal line, CellTiter-Glo, pilot screen (AID 824;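 active means viability at or below 27.92% in each of two runs, the all-compound median minus 4 SD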;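 further: 0% = 20 µM Hyamine control and 100% = vehicle cell control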); conditions: HCT116 PTEN-deleted viability, 60 h, at 10 µM, active compounds read low
[6] = RAM pathway blockade in budding yeast – dse1pr::URA3 reporter, 5-FOA selection, pilot screen (AID 869;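 active means inhibition over a set limit, the all-compound mean plus 3 SD, in both replicate runs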;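 further: 0% = DMSO wells with no growth and 100% = 10 µM 1-NA-PP1 with full growth; RAM network block rescues cells from 5-FOA so hits raise OD615 growth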); conditions: S. cerevisiae dse1pr::URA3 5-FOA growth, OD615, 2 d; at 10 µM; active compounds read high; strain carries analog-sensitive mutant Cbk1 kinase
[7] = RAM signaling pathway blockade in yeast – S. cerevisiae, Pdr1DBD-CYC8 efflux-inhibited sensitized strain, primary screen (AID 1298;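 active means RAM network inhibition above 8.4% in each of two replicates, 3 SD over the compound average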;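 further: 0% = DMSO untreated cells without growth and 100% = 10 µM 1-NA-PP1 full growth; higher means more yeast growth rescued from 5-FOA killing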); conditions: S. cerevisiae cbk1-as DSE1-URA3 strain, 5-FOA growth OD615, 2 d; at 50 µM; active compounds read high

C=C(C)Cn1c(C(C)NC(=O)CCC)nc2ccccc21 (configuration not stated)
inactive: growth inhibition [1] -26.1% | growth inhibition [2] -7.25% | viability increase [3] -3.54% | viability [4] 83.9% | viability [5] 86.7% | inhibition [6] 1.8% | RAM network inhibition [7] 0.47%

COCCCNC(=O)c1oc2ccc(S(=O)(=O)N(C)C3CCCCC3)cc2c1C
inactive: growth inhibition [1] 1.36% | growth inhibition [2] 5.4% | viability increase [3] 0.15% | viability [4] 90.1% | viability [5] 94.2% | inhibition [6] -0.46% | RAM network inhibition [7] 1.23%

COc1ccc(OCCOC(=O)Nc2ccccc2)cc1
inactive: growth inhibition [1] -13.2% | growth inhibition [2] -6.21% | viability increase [3] 1.53% | viability [4] 93.4% | viability [5] 94.1% | inhibition [6] 1.64% | RAM network inhibition [7] 5.48%

O=C1O/C(=C\C(=O)N2CCOCC2)c2ccccc21
inactive: growth inhibition [1] -2.53% | growth inhibition [2] 2.46% | viability increase [3] -1.56% | viability [4] 94.5% | viability [5] 99.2% | inhibition [6] 2.46% | RAM network inhibition [7] 4.69%

NC(=O)C1(N2CCCCC2)CCN(C(=O)c2ccccc2)CC1
inactive: growth inhibition [1] -4.24% | growth inhibition [2] -19.4% | viability increase [3] -1.09% | viability [4] 103% | viability [5] 90.4% | inhibition [6] 0.21% | RAM network inhibition [7] 5.36%

O=C(C1CC1)N1CCc2cc(Br)cc(S(=O)(=O)N3CCN(c4ccccn4)CC3)c21
inactive: growth inhibition [1] -13.2% | growth inhibition [2] -14.6% | viability increase [3] -2.17% | viability [4] 91% | viability [5] 91.5% | inhibition [6] 1.29% | RAM network inhibition [7] 5.52%

Cn1c(=O)c2c(nc(CN3CCN(CCO)CC3)n2Cc2ccccc2Cl)n(C)c1=O
inactive: growth inhibition [1] 4.8% | growth inhibition [2] -2.67% | viability increase [3] -3.91% | viability [4] 98.2% | viability [5] 96.2% | inhibition [6] 0.875% | RAM network inhibition [7] 4.94%

COC(=O)c1ccc(/C=N/n2cnnc2)cc1
inactive: growth inhibition [1] -10.3% | growth inhibition [2] -20% | viability increase [3] -1.44% | viability [4] 101% | viability [5] 89.3% | inhibition [6] 0.79% | RAM network inhibition [7] 4.48%

CCCC(=O)N=c1sc2cccc(F)c2n1C
inactive: growth inhibition [1] -9.43% | growth inhibition [2] -11.1% | viability increase [3] -2.75% | viability [4] 99% | viability [5] 93.2% | inhibition [6] 0.795% | RAM network inhibition [7] 5.05%

CC(C)N(Cc1nc2ccccc2[nH]1)C(C)C
inactive: growth inhibition [1] 2.5% | growth inhibition [2] 4.54% | viability increase [3] -0.49% | viability [4] 94.1% | viability [5] 91.9% | inhibition [6] 1.25% | RAM network inhibition [7] 0.22%

O/N=C1/CCc2cccc3cccc1c23
inactive: growth inhibition [1] -11.1% | growth inhibition [2] 0.79% | viability increase [3] -3.93% | viability [4] 96.1% | viability [5] 103% | inhibition [6] 2.06% | RAM network inhibition [7] -0.11%

CC(NC(=O)c1ccc(Cl)cc1)C(=O)N1CCCCC1 (configuration not stated)
inactive: growth inhibition [1] 2.3% | growth inhibition [2] 0.39% | viability increase [3] 0.75% | viability [4] 98% | viability [5] 96.9% | inhibition [6] 2.58% | RAM network inhibition [7] 5.32%

Clc1cccc(Nc2ncnc3c2cnn3-c2ccccc2)c1
inactive: growth inhibition [1] -15.3% | growth inhibition [2] -12.2% | viability increase [3] -2.07% | viability [4] 82.5% | viability [5] 78.6% | inhibition [6] 2.04% | RAM network inhibition [7] 4.85%

O=C(O)c1ccc(Cl)c2c1C1C=CCC1C(c1ccccn1)N2 (configuration not stated)
inactive: growth inhibition [1] -7.86% | growth inhibition [2] 8.06% | viability increase [3] -2.57% | viability [4] 98.3% | viability [5] 94.6% | inhibition [6] 2.31% | RAM network inhibition [7] 1.25%

COC(=O)Cn1cnc2c(nnn2-c2cccc(Cl)c2)c1=O
inactive: growth inhibition [1] -0.625% | growth inhibition [2] 0.135% | viability increase [3] 1.53% | viability [4] 108% | viability [5] 99.4% | inhibition [6] 1.28% | RAM network inhibition [7] -1.59%

COc1ccccc1NC(=O)CSc1ncn[nH]1
inactive: growth inhibition [1] -3.71% | growth inhibition [2] -11% | viability increase [3] 1.06% | viability [4] 98.2% | viability [5] 101% | inhibition [6] -0.045% | RAM network inhibition [7] 2.9%

— PubChem BioAssay
